Activity calls are given as the source filed them. The rule behind the calls is not given here.
What was measured:
Mus musculus [1] = assay: Neurotoxicity in CF1 mouse at 100 mg/kg, ip after 4 hrs by rotarod test; format: toxicity, organism-based; parameters: dose 100 mg/kg, route intraperitoneal; conditions: in vivo
Method in brief: (§1)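 Rotorod neurotoxicity in male CF-1 mice (18–25 g) after i.p. compound in 0.5% methyl cellulose/water or PEG 200 at 30, 100 or 300 mg/kg; reported as number showing toxicity/number tested.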

Mus musculus [2] = assay: Neurotoxicity in CF1 mouse at 300 mg/kg, ip after 4 hrs by rotarod test; format: toxicity, organism-based; parameters: dose 300 mg/kg, route intraperitoneal; conditions: in vivo; method in brief: as §1
Mus musculus [3] = assay: Anticonvulsant activity in CF1 mouse assessed as protection against 6 Hz electric shock-induced seizures at 100 mg/kg, ip after 0.25 hrs; format: functional, organism-based; parameters: dose 100 mg/kg
Method in brief: (§2)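 Male CF-1 albino mice (18–25 g), compound suspended in 0.5% methyl cellulose/water or PEG 200, given i.p.; four mice per time point (0.25, 0.5, 1.0, 2.0, 4 h) challenged via corneal electrodes at 6 Hz, 32 mA for 3 s, current eliciting psychomotor seizure in 97% of animals; reported as protected/tested.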

Mus musculus [4] = assay: Anticonvulsant activity in CF1 mouse assessed as protection against 6 Hz electric shock-induced seizures at 100 mg/kg, ip after 1 hr; format: functional, organism-based; parameters: dose 100 mg/kg; method in brief: as §2
Mus musculus [5] = assay: Anticonvulsant activity in CF1 mouse assessed as protection against 6 Hz electric shock-induced seizures at 100 mg/kg, ip after 2 hrs; format: functional, organism-based; parameters: dose 100 mg/kg; method in brief: as §2
Mus musculus [6] = assay: Anticonvulsant activity in CF1 mouse assessed as protection against 6 Hz electric shock-induced seizures at 100 mg/kg, ip after 4 hrs; format: functional, organism-based; parameters: dose 100 mg/kg; method in brief: as §2
Mus musculus [7] = assay: Anticonvulsant activity in CF1 mouse assessed as protection against maximal electroshock-induced seizures at 30 mg/kg, ip after 0.5 hrs; format: functional, organism-based; parameters: dose 30 mg/kg
Method in brief: (§3)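 Male CF-1 albino mice (18–25 g), dosed i.p. at 30, 100 or 300 mg/kg in 0.5% methyl cellulose/water or PEG 200 (0.01 ml/g); tested at intervals after dosing; protection = abolition of hind limb tonic extensor component of MES seizure; scored as protected/tested.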

Mus musculus [8] = assay: Anticonvulsant activity in CF1 mouse assessed as protection against maximal electroshock-induced seizures at 30 mg/kg, ip after 4 hrs; format: functional, organism-based; parameters: dose 30 mg/kg; method in brief: as §3
Mus musculus [9] = assay: Anticonvulsant activity in CF1 mouse assessed as protection against maximal electroshock-induced seizures at 100 mg/kg, ip after 0.5 hrs; format: functional, organism-based; parameters: dose 100 mg/kg; method in brief: as §3
Mus musculus [10] = assay: Anticonvulsant activity in CF1 mouse assessed as protection against maximal electroshock-induced seizures at 100 mg/kg, ip after 4 hrs; format: functional, organism-based; parameters: dose 100 mg/kg; method in brief: as §3
Mus musculus [11] = assay: Anticonvulsant activity in CF1 mouse assessed as protection against maximal electroshock-induced seizures at 300 mg/kg, ip after 0.5 hrs; format: functional, organism-based; parameters: dose 300 mg/kg; method in brief: as §3
Mus musculus [12] = assay: Anticonvulsant activity in CF1 mouse assessed as protection against subcutaneous metrazole-induced seizures at 30 mg/kg, ip after 0.5 hrs; format: functional, organism-based; parameters: dose 30 mg/kg
Mus musculus [13] = assay: Anticonvulsant activity in CF1 mouse assessed as protection against subcutaneous metrazole-induced seizures at 30 mg/kg, ip after 4 hrs; format: functional, organism-based; parameters: dose 30 mg/kg
Mus musculus [14] = assay: Anticonvulsant activity in CF1 mouse assessed as protection against subcutaneous metrazole-induced seizures at 100 mg/kg, ip after 0.5 hrs; format: functional, organism-based; parameters: dose 100 mg/kg
Mus musculus [15] = assay: Anticonvulsant activity in CF1 mouse assessed as protection against subcutaneous metrazole-induced seizures at 100 mg/kg, ip after 4 hrs; format: functional, organism-based; parameters: dose 100 mg/kg
Mus musculus [16] = assay: Anticonvulsant activity in CF1 mouse assessed as protection against subcutaneous metrazole-induced seizures at 300 mg/kg, ip after 0.5 hrs; format: functional, organism-based; parameters: dose 300 mg/kg
Mus musculus [17] = assay: Anticonvulsant activity in CF1 mouse assessed as protection against subcutaneous metrazole-induced seizures at 300 mg/kg, ip after 4 hrs; format: functional, organism-based; parameters: dose 300 mg/kg
Mus musculus [18] = assay: Neurotoxicity in CF1 mouse at 30 mg/kg, ip after 0.5 hrs by rotarod test; format: toxicity, organism-based; parameters: dose 30 mg/kg, route intraperitoneal; conditions: in vivo; method in brief: as §1
Mus musculus [19] = assay: Neurotoxicity in CF1 mouse at 100 mg/kg, ip after 0.5 hrs by rotarod test; format: toxicity, organism-based; parameters: dose 100 mg/kg, route intraperitoneal; conditions: in vivo; method in brief: as §1
Mus musculus [20] = assay: Neurotoxicity in CF1 mouse at 300 mg/kg, ip after 0.5 hrs by rotarod test; format: toxicity, organism-based; parameters: dose 300 mg/kg, route intraperitoneal; conditions: in vivo; method in brief: as §1
Mus musculus [21] = assay: Neurotoxicity in CF1 mouse at 30 mg/kg, ip after 4 hrs by rotarod test; format: toxicity, organism-based; parameters: dose 30 mg/kg, route intraperitoneal; conditions: in vivo; method in brief: as §1
Mus musculus [22] = assay: Anticonvulsant activity in CF1 mouse assessed as protection against maximal electroshock-induced seizures at 300 mg/kg, ip after 4 hrs; format: functional, organism-based; parameters: dose 300 mg/kg; method in brief: as §3

Compound	Activity (Mus musculus [1])	Activity (Mus musculus [2])	Activity (Mus musculus [3])	Activity (Mus musculus [6])	Activity (Mus musculus [7])	Activity (Mus musculus [8])	Activity (Mus musculus [9])	Activity (Mus musculus [10])	Activity (Mus musculus [11])	Activity (Mus musculus [12])	Activity (Mus musculus [13])	Activity (Mus musculus [14])	Activity (Mus musculus [15])	Activity (Mus musculus [16])	Activity (Mus musculus [17])	Activity (Mus musculus [18])	Activity (Mus musculus [19])	Activity (Mus musculus [20])	Activity (Mus musculus [21])	Activity (Mus musculus [22])	further results
CCCOc1c(C(=O)NN=C2CCCCCC2)sc(C(=O)NN=C2CCCCCC2)c1OCCC	Non-toxic	Non-toxic	inactive	inactive	inactive	inactive	inactive	inactive	inactive	inactive	inactive	inactive	inactive	inactive	inactive	Non-toxic	Non-toxic	Non-toxic	Non-toxic	–	Activity (Mus musculus [4]): inactive; Activity (Mus musculus [5]): inactive
CCCOc1c(C(=O)N/N=C\c2ccc3c(c2)Cc2ccccc2-3)sc(C(=O)N/N=C/c2ccc3c(c2)Cc2ccccc2-3)c1OCCC	Non-toxic	Toxic	inactive	inactive	inactive	inactive	inactive	inactive	inactive	inactive	inactive	–	inactive	inactive	inactive	Non-toxic	–	Toxic	Non-toxic	inactive	–
CCCOc1c(C(=O)N/N=C/c2ccc(-c3ccccc3)cc2)sc(C(=O)N/N=C/c2ccc(-c3ccccc3)cc2)c1OCCC	Non-toxic	Non-toxic	–	–	inactive	inactive	inactive	inactive	inactive	inactive	inactive	inactive	inactive	inactive	inactive	Non-toxic	Toxic	Toxic	Non-toxic	inactive	–
CCCOc1c(C(=O)NN=C2CC(C)Sc3sccc32)sc(C(=O)NN=C2CC(C)Sc3sccc32)c1OCCC (centres undefined)	Non-toxic	Non-toxic	–	–	inactive	inactive	inactive	inactive	inactive	inactive	inactive	inactive	inactive	inactive	inactive	Toxic	Toxic	Toxic	Non-toxic	inactive	–
CCCOc1c(C(=O)N/N=C\c2c[nH]c3ccccc23)sc(C(=O)N/N=C/c2c[nH]c3ccccc23)c1OCCC	Non-toxic	Non-toxic	inactive	inactive	inactive	inactive	inactive	inactive	inactive	inactive	inactive	–	inactive	inactive	inactive	Non-toxic	Toxic	Toxic	Non-toxic	inactive	Activity (Mus musculus [5]): inactive
CCCOc1c(C(=O)NN=C(C)C)sc(C(=O)NN=C(C)C)c1OCCC	Non-toxic	Non-toxic	–	–	inactive	inactive	inactive	inactive	inactive	inactive	inactive	inactive	inactive	inactive	inactive	Non-toxic	Non-toxic	Toxic	Non-toxic	inactive	–
CCCOc1c(C(=O)N/N=C\c2ccccc2)sc(C(=O)N/N=C/c2ccccc2)c1OCCC	Non-toxic	Non-toxic	inactive	inactive	inactive	inactive	inactive	inactive	inactive	inactive	inactive	inactive	inactive	inactive	–	Non-toxic	Non-toxic	Non-toxic	Non-toxic	inactive	Activity (Mus musculus [5]): inactive
CCCOc1c(C(=O)N/N=C(\C)c2ccc[nH]2)sc(C(=O)N/N=C(\C)c2ccc[nH]2)c1OCCC	Non-toxic	Non-toxic	–	–	inactive	inactive	inactive	inactive	inactive	inactive	inactive	inactive	inactive	inactive	inactive	Non-toxic	Non-toxic	Non-toxic	Non-toxic	inactive	–
CCCOc1c(C(=O)N/N=C(\C)c2c[nH]c3ccccc23)sc(C(=O)N/N=C(\C)c2c[nH]c3ccccc23)c1OCCC	Non-toxic	Non-toxic	–	–	inactive	inactive	inactive	inactive	inactive	inactive	inactive	inactive	inactive	inactive	inactive	Non-toxic	Non-toxic	Non-toxic	Non-toxic	inactive	–
CCCOc1c(C(=O)N/N=C/c2ccc3cc(OC)ccc3c2)sc(C(=O)N/N=C/c2ccc3cc(OC)ccc3c2)c1OCCC	Non-toxic	Non-toxic	–	–	inactive	inactive	inactive	inactive	inactive	inactive	inactive	inactive	inactive	inactive	inactive	Non-toxic	Non-toxic	Non-toxic	Non-toxic	inactive	–
CCCOc1c(C(=O)N/N=C(\C)c2cccs2)sc(C(=O)N/N=C(\C)c2cccs2)c1OCCC	Non-toxic	Non-toxic	inactive	–	inactive	inactive	inactive	inactive	inactive	inactive	inactive	inactive	inactive	inactive	–	Non-toxic	Non-toxic	Non-toxic	Non-toxic	–	–
